Test [1] concerns the target T1, Phospholipase A2 group V (Homo sapiens) (UniProt P39877).
T1 sequence (whole entry): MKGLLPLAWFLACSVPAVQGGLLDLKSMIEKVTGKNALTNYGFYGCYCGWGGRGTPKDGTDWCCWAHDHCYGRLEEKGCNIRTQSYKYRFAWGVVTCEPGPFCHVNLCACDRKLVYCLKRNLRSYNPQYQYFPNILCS
Nature of the test: Inhibition of human group 5 secretory PLA2 at 0.091 mole fraction in mixed-micelles by modified Dole assay.

The target in test [2] is T2, Cytosolic phospholipase A2 (Homo sapiens) (UniProt P47712).
T2 sequence (whole entry): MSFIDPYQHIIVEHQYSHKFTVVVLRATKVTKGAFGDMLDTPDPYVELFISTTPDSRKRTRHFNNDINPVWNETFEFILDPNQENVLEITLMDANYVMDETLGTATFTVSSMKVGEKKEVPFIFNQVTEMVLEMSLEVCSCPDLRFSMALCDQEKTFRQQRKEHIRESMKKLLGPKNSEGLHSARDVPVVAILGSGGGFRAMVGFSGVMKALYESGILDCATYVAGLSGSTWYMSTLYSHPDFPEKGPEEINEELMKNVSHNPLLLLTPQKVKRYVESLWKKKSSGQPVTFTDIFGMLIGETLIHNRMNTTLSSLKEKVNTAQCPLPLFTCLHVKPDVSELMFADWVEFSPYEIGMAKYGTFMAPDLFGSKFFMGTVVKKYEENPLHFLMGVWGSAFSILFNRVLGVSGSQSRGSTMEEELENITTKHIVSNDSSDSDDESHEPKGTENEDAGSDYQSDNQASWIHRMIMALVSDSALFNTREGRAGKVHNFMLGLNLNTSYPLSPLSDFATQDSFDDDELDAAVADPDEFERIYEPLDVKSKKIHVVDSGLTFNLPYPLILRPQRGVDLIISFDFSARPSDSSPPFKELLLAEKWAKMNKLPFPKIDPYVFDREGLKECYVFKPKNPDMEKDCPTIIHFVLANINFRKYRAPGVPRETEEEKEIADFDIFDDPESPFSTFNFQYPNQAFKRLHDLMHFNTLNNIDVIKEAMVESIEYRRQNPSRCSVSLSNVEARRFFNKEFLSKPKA
The test can be described thus: Inhibition of human group 4A cytosolic PLA2 at 0.091 mole fraction in mixed-micelles by modified Dole assay. The procedure, abridged: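 Buffer was 100 mM HEPES pH 7.5 with 90 μM CaCl2, 2 mM DTT and 0.1 mg/ml BSA. Inhibitor was screened at 0.091 mole fraction. Values are average percent inhibition, and 25% or less was scored as no inhibition.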

Test [3] concerns the target T3, 85/88 kDa calcium-independent phospholipase A2 (Homo sapiens) (UniProt O60733).
T3 sequence (whole entry): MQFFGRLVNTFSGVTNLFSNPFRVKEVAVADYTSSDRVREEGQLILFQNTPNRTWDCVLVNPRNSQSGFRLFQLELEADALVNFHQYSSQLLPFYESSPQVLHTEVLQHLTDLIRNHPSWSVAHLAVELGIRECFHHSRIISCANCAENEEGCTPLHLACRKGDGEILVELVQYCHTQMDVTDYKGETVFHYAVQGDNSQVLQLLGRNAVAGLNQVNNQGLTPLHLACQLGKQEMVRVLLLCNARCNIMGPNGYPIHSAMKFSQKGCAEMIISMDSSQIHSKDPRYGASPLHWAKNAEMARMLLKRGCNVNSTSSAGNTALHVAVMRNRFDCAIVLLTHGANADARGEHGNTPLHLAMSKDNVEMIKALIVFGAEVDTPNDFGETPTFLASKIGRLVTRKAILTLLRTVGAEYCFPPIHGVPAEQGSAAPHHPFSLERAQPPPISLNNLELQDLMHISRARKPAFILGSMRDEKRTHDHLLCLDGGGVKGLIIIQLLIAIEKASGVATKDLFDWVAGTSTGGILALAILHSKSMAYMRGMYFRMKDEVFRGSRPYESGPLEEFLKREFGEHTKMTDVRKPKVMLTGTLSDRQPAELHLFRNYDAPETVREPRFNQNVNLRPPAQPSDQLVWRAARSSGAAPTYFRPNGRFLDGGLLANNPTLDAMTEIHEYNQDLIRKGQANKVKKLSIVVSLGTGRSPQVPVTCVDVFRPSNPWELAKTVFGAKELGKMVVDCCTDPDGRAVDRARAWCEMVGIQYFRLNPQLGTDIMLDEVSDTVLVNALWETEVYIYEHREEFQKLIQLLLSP
The test can be described thus: Inhibition of human group 6A calcium-independent PLA2 at 0.091 mole fraction in mixed-micelles by modified Dole assay.

The target in test [4] is T3, 85/88 kDa calcium-independent phospholipase A2 (Homo sapiens). Nature of the test: Inhibition of human group 6A calcium-independent PLA2 treated in mixed-micelles by modified Dole assay. The procedure, abridged: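 Typically 7 mole fractions from 0.00091 to 0.091 were tested. XI(50) is the inhibitor mole fraction giving 50% inhibition, from a symmetrical sigmoidal regression of % inhibition versus log concentration.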

In test [5] the target is T2, Cytosolic phospholipase A2 (Homo sapiens). The test can be described thus: Inhibition of human group 4A cytosolic PLA2 treated in mixed-micelles by modified Dole assay. Summed up:
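Buffer was 100 mM HEPES pH 7.5 containing 90 μM CaCl2, 2 mM DTT and 0.1 mg/ml BSA. About 7 inhibitor mole fractions between 0.00091 and 0.091 were tested. XI(50) came from a symmetrical sigmoidal nonlinear fit of % inhibition versus log inhibitor.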

In the case of `O=C(CCCCc1cccc2ccccc12)C(F)(F)C(F)(F)F`, the results for the inhibition in test [1], in test [2] and in test [3] were 29.4%, 64% and 96.4%, respectively. For the same molecule, in test [4], the XI50 (mole fraction) was found to be 0.0034.

As for `O=C(CCCc1ccccc1)C(F)F`, the inhibition (commonly how much of the control response was suppressed) in test [1] was less than 25%; in test [2] it was less than 25%; in test [3], 86.5%.

As to `COc1ccccc1CCCCC(=O)C(F)(F)F`, the inhibition in test [1] is less than 25%; in test [2], 58.9%; in test [3], 82.8%.

On to `COc1ccc(CCCCC(=O)C(F)(F)F)cc1`, for which the inhibition in test [1] was less than 25%; in test [2] it was 54.3%; in test [3], 99.8%. Moreover, in test [4], the XI50 (mole fraction) was determined as 0.0001.

Regarding `O=C(CCc1ccccc1-c1ccccc1)C(F)(F)C(F)(F)F`, the inhibition in test [2] was less than 25%; in test [3] it was 90.4%.

As to `O=C(CCCCc1ccc(C(F)(F)F)cc1)C(F)(F)C(F)(F)F`, the inhibition is 36.9% in test [1], 62.5% in test [2] and 98.9% in test [3]. Moreover, the XI50 (mole fraction) in test [4] turned out to be 0.0003.

In the case of `COc1ccc(CCCCC(=O)C(F)(F)C(F)(F)F)cc1`, the inhibition is 32.8% in test [1], less than 25% in test [2] and 99.8% in test [3]. In addition, the XI50 (mole fraction) in test [4] turned out to be 0.0001.

For `COc1ccc2cc(CCCCC(=O)C(F)(F)F)ccc2c1`, the inhibition worked out at 41.7% in test [1], 85.5% in test [2] and 92.6% in test [3].

For the molecule `O=C(CCCCc1ccc2c(c1)OCO2)C(F)(F)C(F)(F)F`, the inhibition was found to be 29.4% in test [1], 38.3% in test [2] and 99.5% in test [3]. The XI50 (mole fraction) in test [4] turned out to be 0.0019.

In the case of `O=C(CCCCc1cccc2ccccc12)C(F)(F)F`, the inhibition in test [1] is 31.9%; in test [2], 77.4%; in test [3], 98.7%. The XI50 (mole fraction) in test [4] was 0.0018.

In the case of `O=C(CCCCc1ccc(F)cc1)C(F)(F)C(F)(F)F`, the inhibition was 29.3% in test [1], less than 25% in test [2] and 98.2% in test [3]. Besides, the XI50 (mole fraction) in test [4] amounted to 0.0003.

In the case of `COc1ccc(CCCCC(=O)C(F)(F)F)cc1OC`, the figures for the inhibition in test [1], in test [2] and in test [3] were less than 25%, 28.8% and 62.5%, respectively.

In the case of `COc1ccc(CCCCC(=O)C(F)(F)C(F)(F)F)c(OC)c1`, the inhibition turned out to be 38.7% in test [1], 35.6% in test [2] and 95.6% in test [3]. For the same molecule, the XI50 (mole fraction) in test [4] came to 0.0553.

For `O=C(CCCCc1ccccc1)C(F)F`, the inhibition in test [1] was less than 25%; in test [2], less than 25%; in test [3], 87.4%.

With `O=C(CCCCc1ccc(F)cc1)C(F)(F)F`, the inhibition in test [1] is less than 25%; in test [2] it was 41.4%; in test [3] it was 98.5%. The XI50 (mole fraction) in test [4] is 0.0002.

Regarding `COc1ccccc1CCCCC(=O)C(F)(F)C(F)(F)F`, the results for the inhibition in test [1], in test [2] and in test [3] were 39.1%, 30.5% and 95.5%, respectively. For the same molecule, in test [4], the XI50 (mole fraction) came out at 0.0263.

Consider `COc1ccc(CCCCC(=O)C(F)(F)C(F)(F)F)cc1OC`, for which the figures for the inhibition in test [1], in test [2] and in test [3] were less than 25%, less than 25% and 78.3%, respectively.

For `O=C(CCCCc1ccc(-c2ccccc2)cc1)C(F)(F)F`, the inhibition in test [1] is 40.5%; in test [2] it was 96.5%; in test [3], 97.9%. Further, the results for the XI50 (mole fraction) in test [5] and in test [4] were 0.0074 and 0.0189, respectively.

Turning to `O=C(CCCCc1cccc2ccccc12)C(F)(F)C(F)(F)C(F)(F)F`, the inhibition in test [1] stood at 57.8%; in test [2] it was 60.4%; in test [3], 76.7%.

Take `O=C(CCCCc1ccc2c(c1)OCO2)C(F)(F)F`: the inhibition is less than 25% in test [1], 41.2% in test [2] and 98.7% in test [3]. The XI50 (mole fraction) in test [4] was determined as 0.0025.

Turning to `COc1ccc(CCCCC(=O)C(F)(F)F)c(OC)c1`, the inhibition in test [1] is less than 25%; in test [2], 64.3%; in test [3], 89.6%.

In the case of `O=C(CCCCc1ccc(-c2ccccc2)cc1)C(F)(F)C(F)(F)F`, the inhibition in test [1] turned out to be 38.3%; in test [2] it was 72.6%; in test [3] it was 94.6%. Also, in test [4], the XI50 (mole fraction) was found to be 0.0134.

`O=C(CCCCc1ccc(C(F)(F)F)cc1)C(F)(F)F`: the results for the inhibition in test [1], in test [2] and in test [3] were 30.4%, 83.9% and 99.9%, respectively. Further, the XI50 (mole fraction) in test [4] turned out to be 0.0002.

On to `O=C(CCc1ccccc1-c1ccccc1)C(F)(F)F`, for which the inhibition in test [2] was less than 25%; in test [3] it was 75%.

As to `COc1ccc2cc(CCCCC(=O)C(F)(F)C(F)(F)F)ccc2c1`, the results for the inhibition in test [1], in test [2] and in test [3] were 63.1%, 54.7% and 92.5%, respectively.

The values are drawn from ChEMBL document CHEMBL2417458, “New potent and selective polyfluoroalkyl ketone inhibitors of GVIA calcium-independent phospholipase A2” (Bioorg Med Chem, 2013).
